ChEMBL document CHEMBL1126136, “Stereoselective LSD-like activity in d-lysergic acid amides of (R)- and (S)-2-aminobutane” (J Med Chem, 1992)

Key:
[1] = test system: Rattus norvegicus; test: Percentage of animals selecting drug lever at a dose 12 nmol/kg; format: functional
Summary of the method: (§1)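 Two-lever drug discrimination in rats trained to tell ip LSD tartrate (0.08 mg/kg, 186 nmol/kg, 30 min pretreatment) from saline, FR50 food schedule. Test drugs were given ip in saline. Test sessions ran under extinction and ended at 50 presses on one lever. Read-out was the percentage of rats selecting the drug lever at each dose; an 85% accuracy criterion applied.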

[2] = molecular target: T1, 5-hydroxytryptamine receptor 1A (Rattus norvegicus, UniProt P19327); test: Affinity in displacing [3H]8-OH-DPAT from rat hippocampal 5-HT1A receptor.; format: tissue-based, Hippocampus
T1 sequence (P19327 whole entry): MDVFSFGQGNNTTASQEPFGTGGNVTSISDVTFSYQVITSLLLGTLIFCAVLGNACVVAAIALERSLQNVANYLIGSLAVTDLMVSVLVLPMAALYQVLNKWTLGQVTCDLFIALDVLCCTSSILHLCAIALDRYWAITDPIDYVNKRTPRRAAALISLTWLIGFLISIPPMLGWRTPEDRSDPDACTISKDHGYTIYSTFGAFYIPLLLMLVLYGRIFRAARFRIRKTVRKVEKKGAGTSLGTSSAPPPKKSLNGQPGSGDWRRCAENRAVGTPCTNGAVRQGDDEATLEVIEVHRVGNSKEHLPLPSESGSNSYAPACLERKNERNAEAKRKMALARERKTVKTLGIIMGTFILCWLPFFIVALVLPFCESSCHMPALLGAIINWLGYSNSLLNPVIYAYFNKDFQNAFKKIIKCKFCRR
Summary of the method: (§2)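 Male Sprague-Dawley rat hippocampal homogenate (pooled from 10–20 rats, sucrose-washed, preincubated twice at 37 °C). Membranes at 200–400 µg protein in 50 mM Tris HCl pH 7.4 with 0.5 mM EDTA, 0.1% ascorbate and 10 µM pargyline. Displacement of 1.0 nM [3H]-8-OH-DPAT, 10 min at 37 °C, then filtered. Nonspecific binding defined with 10 µM serotonin. Triplicates; 3–4 experiments.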

[3] = molecular target: T2, Serotonin receptor 2a and 2b (5HT2A and 5HT2B) (Rattus norvegicus, UniProt P30994+P14842); test: Affinity in displacing [125I](R)-DOI from rat cortical homogenate 5-HT2 receptor.
Summary of the method: (§3)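 Male Sprague-Dawley rat frontal cortex homogenate (pooled from 10–20 rats, sucrose-washed, preincubated twice at 37 °C). Membranes at 200–400 µg protein in 50 mM Tris HCl pH 7.4 with 0.5 mM EDTA, 0.1% ascorbate, 10 µM pargyline and 10 mM MgCl2. Triplicates; Ki from 3–4 experiments.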

[4] = test system: Rattus norvegicus; test: Percentage of animals selecting drug lever at a dose 93 nmol/kg; format: functional; summary of the method: as §1
[5] = species on record: Rattus norvegicus; test: Potency of compound in 1-trained rats; format: functional
[6] = test system: Rattus norvegicus; test: Percentage of animals selecting drug lever at a dose 47nmol/kg; format: functional; summary of the method: as §1
[7] = species on record: Rattus norvegicus; test: Potency of compound in 1-trained rats measured as ED50 relative to LSD; format: functional
[8] = test system: Rattus norvegicus; test: Percentage of animals selecting drug lever at a dose 186 nmol/kg; format: functional; summary of the method: as §1
[9] = test system: Rattus norvegicus; test: Percentage of animals selecting drug lever at a dose 23 nmol/kg; format: functional; summary of the method: as §1
[10] = test system: Rattus norvegicus; test: Percentage of animals selecting drug lever at a dose 163 nmol/kg; format: functional; summary of the method: as §1
[11] = test system: Rattus norvegicus; test: Percentage of animals selecting drug lever at a dose 279 nmol/kg; format: functional; summary of the method: as §1
[12] = test system: Rattus norvegicus; test: Percentage of animals selecting drug lever at a dose 301 nmol/kg; format: functional; summary of the method: as §1
[13] = test system: Rattus norvegicus; test: Percentage of animals selecting drug lever at a dose 139 nmol/kg; format: functional; summary of the method: as §1
[14] = test system: Rattus norvegicus; test: Percentage of animals selecting drug lever at a dose 6 nmol/kg; format: functional; summary of the method: as §1
[15] = molecular target: T2, Serotonin receptor 2a and 2b (5HT2A and 5HT2B); test: Affinity in displacing [125I](R)-DOI from rat cortical homogenate 5-hydroxytryptamine 2 receptor.
Summary of the method: as §3, with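 “MgCl2. Displacement of 0.25 nM [125I]-(R)-DOI, 15 min at 37 °C, then filtered and gamma-counted.” for “MgCl2.”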

[16] = test system: Rattus norvegicus; test: Percentage of animals selecting drug lever at a dose 372 nmol/kg; format: functional; summary of the method: as §1
[17] = test system: Rattus norvegicus; test: Percentage of animals selecting drug lever at a dose 290 nmol/kg; format: functional; summary of the method: as §1
[18] = test system: Rattus norvegicus; test: Percentage of animals selecting drug lever at a dose 465 nmol/kg; format: functional; summary of the method: as §1
[19] = molecular target: T1, 5-hydroxytryptamine receptor 1A; test: Affinity in displacing [3H]8-OH-DPAT from rat hippocampal 5-hydroxytryptamine 1A receptor.; format: tissue-based, Hippocampus; summary of the method: as §2

SMILES | SDL [1] [%] | Ki [2] [nM] | Ki [3] [nM] | SDL [4] [%] | ED50 [5] [µmol/kg] | SDL [6] [%] | Relative potency [7] | SDL [8] [%] | SDL [9] [%] | SDL [10] [%] | SDL [11] [%] | SDL [12] [%] | SDL [13] [%] | SDL [14] [%] | Ki [15] [nM] | SDL [16] [%] | SDL [17] [%] | SDL [18] [%] | Ki [19] [nM]
CC[C@@H](C)NC(=O)[C@@H]1C=C2c3cccc4[nH]cc(c34)C[C@H]2N(C)C1 | 13 | 2.01 | 2.63 | 75 | 0.033 | 75 | 0.82 | 88 | 50 | – | – | – | – | – | – | – | – | – | –
CN1C[C@H](C(=O)N2CCCC2)C=C2c3cccc4[nH]cc(c34)C[C@H]21 | – | – | – | 22 | 0.168 | 22 | 0.16 | 60 | – | 40 | 67 | 82 | 27 | – | – | – | – | – | –
CCN(CC)C(=O)[C@@H]1C=C2c3cccc4[nH]cc(c34)C[C@H]2N(C)C1 [LYSERGIDE] | – | 5.05 | – | 100 | 0.0275 | 78 | – | – | 36 | – | – | – | – | 0 | – | – | – | – | –
CC[C@H](C)NC(=O)[C@@H]1C=C2c3cccc4[nH]cc(c34)C[C@H]2N(C)C1 | – | – | – | 50 | 0.124 | 13 | 0.22 | 75 | – | – | – | – | – | – | 7.76 | 75 | 67 | 100 | 4.61
